Measured values published in PMC9660540 (Clinical Cancer Research, 2022).

Assay: Causally related adverse events, phase Ia/Ib study in patients with solid tumors
Format: in vivo, human
How it was run: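 Expansion cohorts received nanosuspension at 100 mg once daily. The safety set was all patients given ≥1 dose, classified by the treatment actually received. Treatment was delayed or reduced for grade ≥3 or clinically significant nonhematologic toxicity.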

## Cc1cc(-c2nnc(N)nc2-c2ccc(F)cc2)cc(Cl)n1 [AZD4635]
CRC IO-naïve
  Causally related AE grade ≥3: ALT increased: 0 n (%)
  Causally related AE grade ≥3: Abdominal pain: 0 n (%)
  Causally related AE grade ≥3: Anemia: 0 n (%)
  Causally related AE grade ≥3: Arthralgia: 0 n (%)
  Causally related AE grade ≥3: Blood creatinine increased: 0 n (%)
  Causally related AE grade ≥3: CRP increased: 0 n (%)
  Causally related AE grade ≥3: Dermatitis psoriasiform: 0 n (%)
  Causally related AE grade ≥3: Diarrhea: 0 n (%)
  Causally related AE grade ≥3: Dizziness: 0 n (%)
  Causally related AE grade ≥3: Dyspnea: 0 n (%)
  Causally related AE grade ≥3: Fatigue: 1 (4.0) n (%)
  Causally related AE grade ≥3: Headache: 0 n (%)
  Causally related AE grade ≥3: Hyperglycemia: 0 n (%)
  Causally related AE grade ≥3: Hypertension: 0 n (%)
  Causally related AE grade ≥3: Hypophosphatemia: 0 n (%)
  Causally related AE grade ≥3: Insomnia: 0 n (%)
  Causally related AE grade ≥3: Lipase increased: 0 n (%)
  Causally related AE grade ≥3: Lymphocyte count decreased: 0 n (%)
  Causally related AE grade ≥3: Myositis: 0 n (%)
  Causally related AE grade ≥3: Nausea: 0 n (%)
  Causally related AE grade ≥3: Neutrophil count decreased: 0 n (%)
  Causally related AE grade ≥3: Obliterative bronchiolitis: 0 n (%)
  Causally related AE grade ≥3: Rash: 0 n (%)
  Causally related AE grade ≥3: Sudden death: 1 (4.0) n (%)
  Causally related AE grade ≥3: Type I diabetes mellitus: 0 n (%)
  Causally related AE grade ≥3: Vomiting: 1 (4.0) n (%)
  ≥Grade 3 causally related AE: 3 (12.0) n (%)
NSCLC Post-IO
  Causally related AE grade ≥3: ALT increased: 0 n (%)
  Causally related AE grade ≥3: Abdominal pain: 0 n (%)
  Causally related AE grade ≥3: Anemia: 0 n (%)
  Causally related AE grade ≥3: Arthralgia: 0 n (%)
  Causally related AE grade ≥3: Blood creatinine increased: 0 n (%)
  Causally related AE grade ≥3: CRP increased: 0 n (%)
  Causally related AE grade ≥3: Dermatitis psoriasiform: 0 n (%)
  Causally related AE grade ≥3: Diarrhea: 0 n (%)
  Causally related AE grade ≥3: Dizziness: 0 n (%)
  Causally related AE grade ≥3: Dyspnea: 0 n (%)
  Causally related AE grade ≥3: Fatigue: 1 (5.9) n (%)
  Causally related AE grade ≥3: Headache: 0 n (%)
  Causally related AE grade ≥3: Hyperglycemia: 0 n (%)
  Causally related AE grade ≥3: Hypertension: 0 n (%)
  Causally related AE grade ≥3: Hypophosphatemia: 0 n (%)
  Causally related AE grade ≥3: Insomnia: 0 n (%)
  Causally related AE grade ≥3: Lipase increased: 0 n (%)
  Causally related AE grade ≥3: Lymphocyte count decreased: 0 n (%)
  Causally related AE grade ≥3: Myositis: 0 n (%)
  Causally related AE grade ≥3: Nausea: 0 n (%)
  Causally related AE grade ≥3: Neutrophil count decreased: 0 n (%)
  Causally related AE grade ≥3: Obliterative bronchiolitis: 0 n (%)
  Causally related AE grade ≥3: Rash: 0 n (%)
  Causally related AE grade ≥3: Sudden death: 0 n (%)
  Causally related AE grade ≥3: Type I diabetes mellitus: 0 n (%)
  Causally related AE grade ≥3: Vomiting: 0 n (%)
  ≥Grade 3 causally related AE: 1 (5.9) n (%)
Other IO-naïve
  Causally related AE grade ≥3: ALT increased: 0 n (%)
  Causally related AE grade ≥3: Abdominal pain: 1 (5.3) n (%)
  Causally related AE grade ≥3: Anemia: 0 n (%)
  Causally related AE grade ≥3: Arthralgia: 0 n (%)
  Causally related AE grade ≥3: Blood creatinine increased: 0 n (%)
  Causally related AE grade ≥3: CRP increased: 0 n (%)
  Causally related AE grade ≥3: Dermatitis psoriasiform: 0 n (%)
  Causally related AE grade ≥3: Diarrhea: 1 (5.3) n (%)
  Causally related AE grade ≥3: Dizziness: 0 n (%)
  Causally related AE grade ≥3: Dyspnea: 0 n (%)
  Causally related AE grade ≥3: Fatigue: 2 (10.5) n (%)
  Causally related AE grade ≥3: Headache: 0 n (%)
  Causally related AE grade ≥3: Hyperglycemia: 0 n (%)
  Causally related AE grade ≥3: Hypertension: 2 (10.5) n (%)
  Causally related AE grade ≥3: Hypophosphatemia: 0 n (%)
  Causally related AE grade ≥3: Insomnia: 0 n (%)
  Causally related AE grade ≥3: Lipase increased: 0 n (%)
  Causally related AE grade ≥3: Lymphocyte count decreased: 0 n (%)
  Causally related AE grade ≥3: Myositis: 0 n (%)
  Causally related AE grade ≥3: Nausea: 0 n (%)
  Causally related AE grade ≥3: Neutrophil count decreased: 0 n (%)
  Causally related AE grade ≥3: Obliterative bronchiolitis: 0 n (%)
  Causally related AE grade ≥3: Rash: 0 n (%)
  Causally related AE grade ≥3: Sudden death: 0 n (%)
  Causally related AE grade ≥3: Type I diabetes mellitus: 0 n (%)
  Causally related AE grade ≥3: Vomiting: 0 n (%)
  ≥Grade 3 causally related AE: 5 (26.3) n (%)
Other Post-IO
  Causally related AE grade ≥3: ALT increased: 0 n (%)
